The record followed here is ChEMBL document CHEMBL2311405, “Synthesis and biological evaluation of indenoisoquinolines that inhibit both tyrosyl-DNA phosphodiesterase I (Tdp1) and topoisomerase I (Top1)” (J Med Chem, 2013).

SMILES strings stand for the structures. Active and inactive are the calls of the source. The rule behind the calls is not given here.

In assay [1] the target is T1, DNA topoisomerase 1 (Homo sapiens) (UniProt P11387).
T1 sequence (whole entry): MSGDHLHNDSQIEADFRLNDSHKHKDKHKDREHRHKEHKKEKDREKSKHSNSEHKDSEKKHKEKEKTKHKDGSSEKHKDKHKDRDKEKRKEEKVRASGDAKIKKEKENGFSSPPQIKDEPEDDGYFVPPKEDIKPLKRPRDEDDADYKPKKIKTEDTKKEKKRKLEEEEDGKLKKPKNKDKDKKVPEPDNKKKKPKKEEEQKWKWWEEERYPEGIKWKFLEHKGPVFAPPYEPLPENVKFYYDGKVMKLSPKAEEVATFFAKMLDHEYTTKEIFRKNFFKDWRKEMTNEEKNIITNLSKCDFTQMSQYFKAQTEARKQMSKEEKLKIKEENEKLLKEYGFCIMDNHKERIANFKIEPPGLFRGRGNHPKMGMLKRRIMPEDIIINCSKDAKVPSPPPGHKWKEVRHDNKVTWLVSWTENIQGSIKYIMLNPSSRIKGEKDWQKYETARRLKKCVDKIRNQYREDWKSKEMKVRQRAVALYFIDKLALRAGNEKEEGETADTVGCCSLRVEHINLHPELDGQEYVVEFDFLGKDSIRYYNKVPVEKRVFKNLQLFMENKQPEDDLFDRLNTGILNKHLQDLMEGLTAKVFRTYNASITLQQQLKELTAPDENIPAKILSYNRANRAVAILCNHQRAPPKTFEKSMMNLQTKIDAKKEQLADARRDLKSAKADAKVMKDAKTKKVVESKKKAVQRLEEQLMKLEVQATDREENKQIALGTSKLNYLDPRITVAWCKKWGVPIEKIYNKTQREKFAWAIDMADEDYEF
Description: Inhibition of recombinant Top1 (unknown origin) using 3'-[32P]-end-labeled 117 bp oligonucleotide as substrate after 20 mins by SDS-PAGE analysis. The procedure, abridged:
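3′-[32P]-end-labeled 117-bp DNA at 2 nM incubated with recombinant Top1 at 25 °C for 20 min across a range of compound concentrations. Stopped with SDS (0.5% final) plus formamide loading dye, then 20% denaturing PAGE. Dried gels were phosphorimaged.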

For assay [2], the target named is Tyrosyl-DNA phosphodiesterase 1 (Homo sapiens, UniProt Q9NUW8). Kind of assay: Inhibition of recombinant Tdp1 (unknown origin) using 5'-[32P]-labeled single-stranded DNA oligonucleotide containing 3'-phosphotyrosine as substrate after 15 mins by PAGE analysis.
Chain of Tyrosyl-DNA phosphodiesterase 1 (Q9NUW8 whole entry): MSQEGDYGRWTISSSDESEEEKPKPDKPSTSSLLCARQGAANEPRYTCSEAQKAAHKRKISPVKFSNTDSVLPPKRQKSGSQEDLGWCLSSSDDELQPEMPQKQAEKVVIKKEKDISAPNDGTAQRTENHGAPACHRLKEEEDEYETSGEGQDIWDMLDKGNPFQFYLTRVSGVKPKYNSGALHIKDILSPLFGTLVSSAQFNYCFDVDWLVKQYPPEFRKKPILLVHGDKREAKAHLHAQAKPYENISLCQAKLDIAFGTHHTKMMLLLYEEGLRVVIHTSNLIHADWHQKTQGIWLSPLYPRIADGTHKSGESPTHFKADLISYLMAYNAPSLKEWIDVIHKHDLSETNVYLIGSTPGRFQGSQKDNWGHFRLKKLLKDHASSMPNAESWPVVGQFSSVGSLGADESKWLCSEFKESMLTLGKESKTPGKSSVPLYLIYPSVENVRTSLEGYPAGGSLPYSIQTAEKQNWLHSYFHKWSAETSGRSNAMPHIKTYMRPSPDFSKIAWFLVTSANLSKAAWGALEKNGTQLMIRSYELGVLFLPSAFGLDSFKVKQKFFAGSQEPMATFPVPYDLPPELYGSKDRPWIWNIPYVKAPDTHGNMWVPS
Another assay has as its system HOP-62. Kind of assay: Growth inhibition of human HOP62 cells. Format: functional.
For the next assay, the system named is HCT-116. Description: Growth inhibition of human HCT116 cells. It is filed as functional.
For another assay, the system named is SF-539. Kind of assay: Growth inhibition of human SF539 cells. It is filed as functional. In a few lines:
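Human cancer cell line panel, compounds tested at concentrations up to 10 μM. GI50 per cell line is the mean of two determinations where a standard error is given, otherwise from one determination.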

For a further assay, the system named is MDA-MB-435. Description: Growth inhibition of human MDA-MB-435 cells. It is filed as functional.
The next assay deals with SN12C. Description: Growth inhibition of human SN12C cells. Format: functional.
In a further assay the test system is OVCAR-3. Description: Growth inhibition of human OVCAR3 cells. Format: functional.
For the next assay, the system named is DU-145. Kind of assay: Growth inhibition of human DU145 cells. Format: functional.
A further assay relates to UACC-62. Kind of assay: Growth inhibition of human UACC62 cells. It is filed as functional.
Assay [3] has as its target T1, DNA topoisomerase 1 (Homo sapiens). Description: Inhibition of recombinant Top1 (unknown origin) using 3'-[32P]-end-labeled 117 bp oligonucleotide as substrate after 20 mins by SDS-PAGE analysis relative to 1 uM MJ-3-65.

With `CC(=O)Nc1ccc2c3c(n(CCCN)c(=O)c2c1)-c1ccccc1C3=O`, the inhibition result in assay [1] is “inactive”.

`CC(C)(C)OC(=O)NCCCn1c2c(c3ccc(NCC(=O)O)cc3c1=O)C(=O)c1ccccc1-2`: in [1], the inhibition entry was “inactive”. Also, the IC50 (in general, the midpoint of a concentration-inhibition curve) in [2] was above 111000 nM.

Take `NCCCn1c2c(c3ccc(N)cc3c1=O)C(=O)c1ccccc1-2`: the GI50 (as a rule, the concentration giving 50% growth inhibition) with HOP-62 turned out to be 270 nM; with HCT-116, 180 nM; in the assay on SF-539, 340 nM; in the assay on MDA-MB-435 it was 230 nM; in the assay with SN12C it was 230 nM; in the assay with OVCAR-3, 130 nM. The GI50 in the assay on DU-145 was 120 nM; in the assay on UACC-62 it was 300 nM.

Regarding `NCCCn1c2c(c3ccc(NC(=O)CCCCC(=O)O)cc3c1=O)C(=O)c1ccccc1-2`, the inhibition entry in assay [1] was “inactive”. Moreover, the half-inhibitory concentration (IC50) in assay [2] is above 111000 nM.

For `COC(=O)CCCC(=O)Nc1ccc2c3c(n(CCCNC(=O)OC(C)(C)C)c(=O)c2c1)-c1ccccc1C3=O`, the inhibition entry in assay [1] was “inactive”. In addition, the concentration for half-maximal inhibition (IC50) in [2] was above 111000 nM.

Consider `CC(=O)Nc1ccc2c3c(n(CCCN=[N+]=[N-])c(=O)c2c1)-c1ccccc1C3=O`, for which the inhibition entry in assay [3] is “Active”.

Consider `COc1ccc2c(c1)-c1c(c3ccc([N+](=O)[O-])cc3c(=O)n1CCCN=[N+]=[N-])C2=O`, for which the inhibition result in assay [1] was “inactive”. Also, the IC50 in assay [2] was above 111000 nM.

As for `COC(=O)CCC(=O)Nc1ccc2c3c(n(CCCNC(=O)OC(C)(C)C)c(=O)c2c1)-c1ccccc1C3=O`, the inhibition entry in assay [1] was “inactive”. Moreover, the IC50 in [2] was above 111000 nM.

With `COC(=O)CCC(=O)Nc1ccc2c3c(n(C)c(=O)c2c1)-c1ccccc1C3=O`, the IC50 in [2] was above 111000 nM.

Turning to `NCCCn1c2c(c3ccc(NC(=O)CCCC(=O)O)cc3c1=O)C(=O)c1ccccc1-2`, in assay [1], the inhibition result is “inactive”. Moreover, in assay [2], the concentration for half-maximal inhibition (IC50) is above 111000 nM.

`COC(=O)CC(=O)Nc1ccc2c3c(n(C)c(=O)c2c1)-c1ccccc1C3=O`: the inhibition result in assay [1] was “inactive”. For the same compound, in assay [2], the IC50 was above 111000 nM.

Consider `NCCCn1c2c(c3ccc(NC(=O)C(=O)O)cc3c1=O)C(=O)c1ccccc1-2`, for which the inhibition result in assay [1] was “inactive”. Further, the half-inhibitory concentration (IC50) in assay [2] was above 111000 nM.

`COc1ccc2c(c1)C(=O)c1c-2n(CCCN)c(=O)c2cc(I)ccc12`: the concentration for 50% growth inhibition (GI50) with HOP-62 stood at 140 nM; with HCT-116, 70 nM; in the assay with SF-539, 390 nM; in the assay on MDA-MB-435 it was 960 nM; with SN12C, 50 nM; in the assay with OVCAR-3, 1320 nM. In addition, the values for the concentration for 50% growth inhibition (GI50) in the assay on DU-145 and in the assay with UACC-62 were 50 nM and 140 nM, respectively.

As to `N#Cc1ccc2c3c(n(CCCn4ccnc4)c(=O)c2c1)-c1ccccc1C3=O`, the 50% inhibitory concentration (IC50) in [2] was above 111000 nM. In [3], the inhibition result was “Active”.

For the compound `COc1ccc2c(c1)-c1c(c3ccc([N+](=O)[O-])cc3c(=O)n1CCCN)C2=O`, the concentration for 50% growth inhibition (GI50) in the assay on HCT-116 is 60 nM; in the assay on SF-539, 610 nM; in the assay on MDA-MB-435 it was 580 nM; with SN12C, 150 nM; with OVCAR-3 it was 540 nM; with DU-145, 180 nM. Further, in [3], the inhibition entry was “Active”.

As for `COC(=O)CCCCC(=O)Nc1ccc2c3c(n(CCCN)c(=O)c2c1)-c1ccccc1C3=O`, the concentration for 50% growth inhibition (GI50) with HOP-62 was 2320 nM; in the assay on HCT-116, 510 nM; in the assay on SF-539 it was 5650 nM; in the assay with MDA-MB-435, 4300 nM; in the assay with SN12C, 1820 nM; with OVCAR-3 it was 3520 nM. Besides, the concentration for 50% growth inhibition (GI50) with DU-145 amounted to 770 nM; with UACC-62 it was 2430 nM.

With `Cn1c2c(c3ccc(NC(=O)CC(=O)O)cc3c1=O)C(=O)c1ccccc1-2`, the 50% inhibitory concentration (IC50) in [2] was above 111000 nM.

Consider `NCCCn1c2c(c3ccc(NC(=O)CCC(=O)O)cc3c1=O)C(=O)c1ccccc1-2`, for which, in assay [1], the inhibition result is “inactive”. Also, the concentration for half-maximal inhibition (IC50) in [2] is above 111000 nM.

Regarding `COc1ccc2c(c1)C(=O)c1c-2n(CCCN)c(=O)c2cc(N)ccc12`, the GI50 in the assay on HOP-62 was below 10 nM; in the assay on HCT-116, below 10 nM; in the assay on SF-539, 30 nM; in the assay with MDA-MB-435 it was 120 nM; with SN12C, below 10 nM; in the assay with OVCAR-3, 20 nM. Also, the GI50 in the assay with DU-145 is below 10 nM; in the assay on UACC-62 it was 100 nM.

Regarding `CCOC(=O)CNc1ccc2c3c(n(CCCN)c(=O)c2c1)-c1ccccc1C3=O`, the GI50 in the assay on HOP-62 is 930 nM; in the assay with HCT-116 it was 440 nM; in the assay with SF-539 it was 8910 nM; in the assay on MDA-MB-435, 3050 nM; with SN12C, 1750 nM; in the assay with OVCAR-3 it was 3120 nM. In addition, the GI50 with DU-145 worked out at 1680 nM; in the assay on UACC-62, 2250 nM.

As for `COc1ccc2c(c1)-c1c(c3ccc([N+](=O)[O-])cc3c(=O)n1CCCN1CCOCC1)C2=O`, the IC50 in assay [2] is above 111000 nM. Besides, in assay [3], the inhibition entry was “Active”.

For `COC(=O)CC(=O)Nc1ccc2c3c(n(CCCNC(=O)OC(C)(C)C)c(=O)c2c1)-c1ccccc1C3=O`, the inhibition result in assay [1] is “inactive”. Further, in assay [2], the IC50 was above 111000 nM.

In the case of `O=C1c2ccccc2-c2c1c1ccc([N+](=O)[O-])cc1c(=O)n2CCCO`, the GI50 with HCT-116 was 190 nM; in the assay with MDA-MB-435, 1970 nM; in the assay on SN12C, 470 nM; in the assay with OVCAR-3 it was 870 nM; in the assay with DU-145, 430 nM; in the assay on UACC-62, 310 nM. Further, the inhibition entry in [3] is “Active”.

On to `NCCCn1c2c(c3ccc(NC(=O)CC(=O)O)cc3c1=O)C(=O)c1ccccc1-2`, for which the inhibition result in [1] is “inactive”. Besides, in assay [2], the IC50 was above 111000 nM.

For `NCCCn1c2c(c3ccccc3c1=O)C(=O)c1ccccc1-2`, the inhibition result in assay [3] is “Active”.

On to `COC(=O)CCCC(=O)Nc1ccc2c3c(n(C)c(=O)c2c1)-c1ccccc1C3=O`, for which the inhibition result in [1] was “inactive”. In [2], the half-inhibitory concentration (IC50) is above 111000 nM.

Consider `COc1ccc2c(c1)-c1c(c3ccc([N+](=O)[O-])cc3c(=O)n1CCCBr)C2=O`, for which the half-maximal inhibitory concentration (IC50) in assay [2] is above 111000 nM. Further, the inhibition result in assay [3] is “Active”.

On to `Cn1c2c(c3ccc(NC(=O)C(=O)O)cc3c1=O)C(=O)c1ccccc1-2`, for which the inhibition entry in assay [3] is “Active”.

For `COC(=O)C(=O)Nc1ccc2c3c(n(C)c(=O)c2c1)-c1ccccc1C3=O`, the inhibition entry in [1] was “inactive”. Moreover, the IC50 in assay [2] is above 111000 nM.

For the compound `N#Cc1ccc2c3c(n(CCCN4CCOCC4)c(=O)c2c1)-c1ccccc1C3=O`, the concentration for half-maximal inhibition (IC50) in [2] is above 111000 nM. Moreover, the inhibition result in assay [3] is “Active”.

For `COC(=O)CCCCC(=O)Nc1ccc2c3c(n(C)c(=O)c2c1)-c1ccccc1C3=O`, in assay [1], the inhibition result was “inactive”. Moreover, the 50% inhibitory concentration (IC50) in assay [2] was above 111000 nM.

Consider `CCOC(=O)CNc1ccc2c3c(n(C)c(=O)c2c1)-c1ccccc1C3=O`, for which the inhibition entry in [1] is “inactive”. For the same compound, in assay [2], the IC50 is above 111000 nM.

On to `Cn1c2c(c3ccc(NCC(=O)O)cc3c1=O)C(=O)c1ccccc1-2`, for which, in assay [1], the inhibition result is “inactive”. For the same compound, the IC50 in assay [2] is above 111000 nM.

Turning to `CC(=O)Nc1ccc2c3c(n(CCCO)c(=O)c2c1)-c1ccccc1C3=O`, the inhibition result in assay [1] is “inactive”.

As for `CC(=O)Nc1ccc2c3c(n(CCCN)c(=O)c2c1)-c1ccccc1C3O` (centres undefined), the inhibition entry in assay [1] is “inactive”.

On to `CC(C)(C)OC(=O)NCCCn1c2c(c3ccc(NC(=O)CCCC(=O)O)cc3c1=O)C(=O)c1ccccc1-2`, for which the inhibition result in assay [1] was “inactive”. The IC50 in [2] was above 111000 nM.
